Here are results for one compound from ChEMBL document CHEMBL1629645 (Antimicrob Agents Chemother, 2009).

Series [1] is described as follows: Cmax in cage fluid of Albino guiena pig at 10 mg/kg, ip after 12 hrs. On the set-up: dose 10 mg/kg, route intraperitoneal. It is filed as ADME, organism-based, Cavia porcellus, Interstitial fluid. The following applies: guinea pig.
Series [2] relates to Staphylococcus aureus. Kind of series: Antibacterial activity against methicillin-resistant Staphylococcus aureus ATCC 43300 by macrodilution method. It is filed as functional. A digest of the protocol:
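Broth macrodilution MIC in Mueller-Hinton broth per CLSI. Inoculum 1 × 10^5 to 5 × 10^5 CFU/ml. Ten twofold drug dilutions, 18 h at 37°C without shaking. MIC is the lowest concentration with no visible growth. Triplicate.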

Series [3] is described as follows: Half life in cage fluid of Albino guiena pig at 10 mg/kg, ip. It counts as ADME, organism-based, Cavia porcellus. On the set-up: dose 10 mg/kg, route intraperitoneal. The following applies: guinea pig, in vivo.
Series [4] in a line: Tmax in cage fluid of Albino guiena pig at 10 mg/kg, ip. It counts as ADME, organism-based, Cavia porcellus. Also noted: dose 10 mg/kg, route intraperitoneal. The following applies: guinea pig.
Series [5] concerns Staphylococcus aureus. Briefly: Antibacterial activity against methicillin-resistant Staphylococcus aureus ATCC 43300 during logarithmic growth phase by macrodilution method. It is filed as functional.
A short description of series [6]: AUC (0 to 24 hrs) in cage fluid of Albino guiena pig at 10 mg/kg, ip. It is filed as ADME, organism-based, Cavia porcellus. On the set-up: time < 24 hr, dose 10 mg/kg, route intraperitoneal. The following applies: guinea pig.
The test system of series [7] is Staphylococcus aureus. Briefly: Antibacterial activity against methicillin-resistant Staphylococcus aureus ATCC 43300 during stationary growth phase by macrodilution method. It is filed as functional.
The nature of series [8]: Cmin in cage fluid of Albino guiena pig at 10 mg/kg, ip after 12 hrs. It counts as ADME, organism-based, Cavia porcellus. The following applies: guinea pig, read-out: Cmin. On the set-up: dose 10 mg/kg, route intraperitoneal.

Take `C[C@H]1COc2c(N3CCN(C)CC3)c(F)cc3c(=O)c(C(=O)O)cn1c23.C[C@H]1COc2c(N3CCN(C)CC3)c(F)cc3c(=O)c(C(=O)O)cn1c23.O` [LEVOFLOXACIN]: the Cmax in series [1] amounted to 1500 ng/mL. The compound further registered an MIC in the series on Staphylococcus aureus [2] of 0.16 µg/mL. In series [3], this compound showed a t1/2 of 4.2 h. In addition, in series [4], the time to peak (Tmax) was determined as 2.5 h. Also, the MBC against Staphylococcus aureus [5] was 0.63 µg/mL; against Staphylococcus aureus [7], above 20 µg/mL. The compound further displayed an AUC(0-t) at 24 h in series [6] of 6100 ng·h/mL. Besides, the concentration at 12 h in series [8] was 300 ng/mL.

For orientation: Cmax means the maximum level reached in the sampled fluid or tissue. As usually defined, the MIC is the lowest concentration that inhibits growth of the organism. A low value points to inhibition by little substance. As usually defined, the Tmax is the time at which the peak concentration occurs. In general, MBC refers to the smallest concentration meeting the test's criterion for killing. A word on the AUC(0-t): it is the area under the concentration-time curve up to a stated or last time point. A higher AUC(0-t) goes with high exposure.
